The values below come from PubChem BioAssay.

Active and inactive are the calls of the source.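 Rule for the calls, unless noted: active = GFP response above 150% of the DMSO level; inconclusive = fewer than 70 events counted for a yeast strain; inactive = the rest.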

The nature of assay [1]: RPL19A-GFP modulators, yeast TOR pathway, confirmation, cell-based, S. cerevisiae, flow cytometry, cherry picks, mother/daughter gates (AID 2270;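 active = GFP response below 50% of the DMSO control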). Conditions: S. cerevisiae RPL19A-GFP strain, 3 h, at 10 µM, stronger effect = lower value, 100 = same GFP as DMSO wells.
A short description of assay [2]: LAP4-GFP expression modulators in yeast, confirmation, cell-based, cherry picks, flow cytometry, mother/daughter gates (AID 2271;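 active = GFP response above 150% of the DMSO control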;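 note: ratio of sample to DMSO plate mean so 100% equals DMSO level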). Conditions: S. cerevisiae LAP4-GFP strain, 3 h, at 10 µM, stronger effect = higher value, 100 means same as DMSO control. An outline of the steps: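 Material: Alexa 633-stained baker's yeast GFP-fusion strain; Compound dosing: single test-compound dose, 10 µM final; Incubation: 30 °C, 3 h compound incubation, rotating; Detection: HT flow cytometry, GFP fluorescence channel; Control set: positive rapamycin (400 ng/mL), negative DMSO.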

Assay [3] can be described thus: modulators of MEP2-GFP levels in yeast, confirmation, S. cerevisiae, flow cytometry GFP, cherry picks (AID 2272;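 active = GFP response above 150% of the DMSO control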;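 note: ratio of well signal to plate DMSO mean so 100% equals DMSO level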). The note with it: S. cerevisiae MEP2-GFP strain, 3 h, at 10 µM, stronger effect = higher value.
A short description of assay [4]: AGP1-GFP expression modulators, hit retest, confirmation, cell-based, flow cytometry, S. cerevisiae, cherry picks (AID 2273).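 Note: median GFP channel fluorescence over the whole cell population gate.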 The note with it: S. cerevisiae AGP1-GFP strain, 3 h, at 10 µM.
A short description of assay [5]: modulators of CIT2-GFP expression in yeast, confirmation, S. cerevisiae, GFP fusion, cherry picks, mother/daughter gates (AID 2274). The note with it: S. cerevisiae CIT2-GFP strain, flow cytometry, 3 h, at 10 µM, stronger effect = higher value.
Setting [6] is: measured here: daughter cell gate.
Setting [7] is: measured here: mother cell gate.
[8] abbreviates: measured here: daughter cell gate response.
Where [9] appears, read: measured here: mother cell gate response.

Regarding `Cc1noc2ncnc(Sc3ccccc3Cl)c12`, the GFP response vs DMSO in assay [1] was 106% (inactive); in assay [1] (setting [6]), 104%; in assay [1] (setting [7]), 105%; in assay [3], 109% (inactive). Besides, the GFP response relative to DMSO was 112% (inactive) in assay [2], 111% in assay [2] (setting [8]) and 112% in assay [2] (setting [9]). Further, the GFP response, % of DMSO was 101% (inactive) in assay [4], 116% (inactive) in assay [5], 113% in assay [5] (setting [6]) and 114% in assay [5] (setting [7]).
As for `O=[N+]([O-])c1ccc(Cl)cc1Sc1ccccn1`, the GFP response vs DMSO in assay [1] is 105% (inactive); in assay [1] (setting [6]), 108%; in assay [1] (setting [7]) it was 104%; in assay [3], 112% (inactive). For the same molecule, the GFP response relative to DMSO is 94.1% (inactive) in assay [2], 96% in assay [2] (setting [8]) and 91.3% in assay [2] (setting [9]). The GFP response, % of DMSO was 102% (inactive) in assay [4], 111% (inactive) in assay [5], 110% in assay [5] (setting [6]) and 108% in assay [5] (setting [7]).
In the case of `CN1CCN(C(c2ccc(C(F)(F)F)cc2)c2ccc3cccnc3c2O)CC1` (configuration not stated), the GFP response vs DMSO in assay [1] is 93.6% (inactive); in assay [1] (setting [6]) it was 87.3%; in assay [1] (setting [7]) it was 86.7%; in assay [3], 109% (inactive). For the same molecule, the values for the GFP response relative to DMSO in assay [2], in assay [2] (setting [8]) and in assay [2] (setting [9]) were 216% (active), 190% and 218%, respectively. Moreover, the GFP response, % of DMSO was 87.4% (inactive) in assay [4], 97.3% (inactive) in assay [5], 95.6% in assay [5] (setting [6]) and 94.4% in assay [5] (setting [7]).
`Cc1ccc(-c2csc3ncn(Cc4ccc(C(=O)O)cc4)c(=O)c23)cc1C`: the GFP response vs DMSO is 98.8% (inactive) in assay [1], 97.3% in assay [1] (setting [6]), 99% in assay [1] (setting [7]) and 105% (inactive) in assay [3]. Moreover, the figures for the GFP response relative to DMSO in assay [2], in assay [2] (setting [8]) and in assay [2] (setting [9]) were 117% (inactive), 114% and 120%, respectively. Moreover, the GFP response, % of DMSO was 116% (inactive) in assay [4], 106% (inactive) in assay [5], 105% in assay [5] (setting [6]) and 107% in assay [5] (setting [7]).
Turning to `CCOc1ccc(N/N=C(/C#N)C(N)=O)cc1`, the GFP response vs DMSO in assay [1] was 82.7% (inactive); in assay [1] (setting [6]), 65.8%; in assay [1] (setting [7]), 81.8%; in assay [3], 176% (active). Besides, the GFP response relative to DMSO in assay [2] was 237% (active); in assay [2] (setting [8]), 182%; in assay [2] (setting [9]), 250%. Besides, the GFP response, % of DMSO was 113% (inactive) in assay [4], 161% (active) in assay [5], 128% in assay [5] (setting [6]) and 159% in assay [5] (setting [7]).
Regarding `CCCCCn1c(=O)c(C(=O)OCC)c(O)c2ccccc21`, the GFP response vs DMSO in assay [1] was 97.6% (inactive); in assay [1] (setting [6]), 96.1%; in assay [1] (setting [7]), 99.7%; in assay [3] it was 102% (inactive). For the same molecule, the GFP response relative to DMSO is 99.2% (inactive) in assay [2], 96% in assay [2] (setting [8]) and 100% in assay [2] (setting [9]). For the same molecule, the GFP response, % of DMSO was 90% (inactive) in assay [4], 92.6% (inactive) in assay [5], 89.9% in assay [5] (setting [6]) and 93.8% in assay [5] (setting [7]).
For the molecule `Cc1cccc(Nc2nc(-c3ccccn3)cs2)n1`, the GFP response vs DMSO in assay [1] was 77.9% (inactive); in assay [1] (setting [6]), 104%; in assay [1] (setting [7]), 66.6%; in assay [3] it was 110% (inactive). For the same molecule, the GFP response relative to DMSO was 137% (inactive) in assay [2], 138% in assay [2] (setting [8]) and 120% in assay [2] (setting [9]). The GFP response, % of DMSO in assay [4] was 89.8% (inactive); in assay [5] it was 100% (inactive); in assay [5] (setting [6]), 121%; in assay [5] (setting [7]) it was 83.7%.
For the molecule `CCN(Cc1ccccc1)S(=O)(=O)c1ccc(C(=O)Nc2nnc(C3CC3)o2)cc1`, the GFP response vs DMSO is 98% (inactive) in assay [1], 97% in assay [1] (setting [6]), 98.6% in assay [1] (setting [7]) and 99.5% (inactive) in assay [3]. The GFP response relative to DMSO is 106% (inactive) in assay [2], 105% in assay [2] (setting [8]) and 104% in assay [2] (setting [9]). In addition, the GFP response, % of DMSO is 96.9% (inactive) in assay [4], 99.3% (inactive) in assay [5], 100% in assay [5] (setting [6]) and 96.8% in assay [5] (setting [7]).
For `CN1CCN(/N=C/c2c3ccccc3c(Cl)c3ccccc23)CC1`, the GFP response vs DMSO was 94.9% (inactive) in assay [1], 95% in assay [1] (setting [6]), 94% in assay [1] (setting [7]) and 105% (inactive) in assay [3]. The GFP response relative to DMSO in assay [2] is 105% (inactive); in assay [2] (setting [8]), 101%; in assay [2] (setting [9]), 101%. Also, the GFP response, % of DMSO in assay [4] is 99.8% (inactive); in assay [5], 101% (inactive); in assay [5] (setting [6]) it was 102%; in assay [5] (setting [7]) it was 95.7%.
Consider `O=C(OCC(=O)N1CCN(C(=O)c2ccco2)CC1)c1cc(-c2ccc(F)cc2)nc2ccccc12`, for which the GFP response vs DMSO in assay [1] was 78.9% (inactive); in assay [1] (setting [6]), 74.3%; in assay [1] (setting [7]), 74.5%; in assay [3], 125% (inactive). Besides, the GFP response relative to DMSO was 133% (inactive) in assay [2], 107% in assay [2] (setting [8]) and 138% in assay [2] (setting [9]). The GFP response, % of DMSO in assay [4] was 138% (inactive); in assay [5], 135% (inactive); in assay [5] (setting [6]), 114%; in assay [5] (setting [7]) it was 136%.
As for `Cc1cc(N)ccc1NC(=O)c1ccccc1`, the GFP response vs DMSO is 101% (inactive) in assay [1], 99.6% in assay [1] (setting [6]), 102% in assay [1] (setting [7]) and 105% (inactive) in assay [3]. Besides, the GFP response relative to DMSO in assay [2] was 98.2% (inactive); in assay [2] (setting [8]) it was 99.1%; in assay [2] (setting [9]), 98.4%. The GFP response, % of DMSO in assay [4] is 103% (inactive); in assay [5] it was 100% (inactive); in assay [5] (setting [6]), 101%; in assay [5] (setting [7]), 101%.
For the molecule `Cc1[nH]n(-c2ccccc2)c(=O)c1C(c1ccccc1[N+](=O)[O-])C(C#N)C#N` (configuration not stated), the GFP response vs DMSO is 106% (inactive) in assay [1], 84.6% in assay [1] (setting [6]), 98.8% in assay [1] (setting [7]) and 112% (inactive) in assay [3]. Further, the results for the GFP response relative to DMSO in assay [2], in assay [2] (setting [8]) and in assay [2] (setting [9]) were 192% (active), 168% and 195%, respectively. Moreover, the GFP response, % of DMSO in assay [4] is 98.9% (inactive); in assay [5], 98.4% (inactive); in assay [5] (setting [6]), 113%; in assay [5] (setting [7]), 81.8%.
Take `COC(=O)Cc1ccc(OCc2ccc(Cl)nc2)cc1`: the GFP response vs DMSO in assay [1] was 97.8% (inactive); in assay [1] (setting [6]) it was 97.5%; in assay [1] (setting [7]) it was 98.6%; in assay [3], 97.5% (inactive). In addition, the figures for the GFP response relative to DMSO in assay [2], in assay [2] (setting [8]) and in assay [2] (setting [9]) were 107% (inactive), 107% and 106%, respectively. The GFP response, % of DMSO in assay [4] was 101% (inactive); in assay [5] it was 95% (inactive); in assay [5] (setting [6]), 94.6%; in assay [5] (setting [7]), 94.5%.
Consider `O=C(c1ccc([N+](=O)[O-])o1)N1CCN(c2nc3ccc(F)cc3s2)CC1`, for which the GFP response vs DMSO in assay [1] was 99.8% (inactive); in assay [1] (setting [6]), 100%; in assay [1] (setting [7]), 98.4%; in assay [3], 105% (inactive). Besides, the GFP response relative to DMSO in assay [2] was 111% (inactive); in assay [2] (setting [8]), 109%; in assay [2] (setting [9]) it was 115%. For the same molecule, the GFP response, % of DMSO in assay [4] was 87.7% (inactive); in assay [5] it was 101% (inactive); in assay [5] (setting [6]) it was 103%; in assay [5] (setting [7]), 96.1%.
In the case of `Cc1cc(C=C2C(=O)c3ccccc3C2=O)c(C)n1-c1cccc(C(=O)O)c1`, the GFP response vs DMSO is 100% (inactive) in assay [1], 101% in assay [1] (setting [6]), 101% in assay [1] (setting [7]) and 101% (inactive) in assay [3]. The GFP response relative to DMSO is 96.1% (inactive) in assay [2], 98.2% in assay [2] (setting [8]) and 95.1% in assay [2] (setting [9]). Further, the GFP response, % of DMSO is 100% (inactive) in assay [4], 112% (inactive) in assay [5], 110% in assay [5] (setting [6]) and 113% in assay [5] (setting [7]).
With `COc1cc(NC(=O)C(C)C)ccc1NC(=O)c1cc2ccccc2o1`, the GFP response vs DMSO is 102% (inactive) in assay [1], 99.8% in assay [1] (setting [6]), 103% in assay [1] (setting [7]) and 102% (inactive) in assay [3]. In addition, the GFP response relative to DMSO is 92.6% (inactive) in assay [2], 92.5% in assay [2] (setting [8]) and 94.2% in assay [2] (setting [9]). For the same molecule, the GFP response, % of DMSO is 97.8% (inactive) in assay [4], 103% (inactive) in assay [5], 101% in assay [5] (setting [6]) and 104% in assay [5] (setting [7]).
As to `O=S1(=O)Nc2c(ccc3cccnc23)-c2ccccc21`, the GFP response vs DMSO in assay [1] was 89.9% (inactive); in assay [1] (setting [6]), 91.7%; in assay [1] (setting [7]) it was 103%; in assay [3] it was 112% (inactive). Also, the GFP response relative to DMSO in assay [2] was 124% (inactive); in assay [2] (setting [8]), 104%; in assay [2] (setting [9]), 163%. Besides, the GFP response, % of DMSO in assay [4] was 103% (inactive); in assay [5], 111% (inactive); in assay [5] (setting [6]), 108%; in assay [5] (setting [7]), 113%.
